The source made the active and inactive calls.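 Rule for the calls, unless noted: active = current rise at least 3 SD above the untreated control mean in each of two repeat wells; inactive = the rest.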
How the values were obtained:
[1] = nonspecific flux increase, KCNQ1-free cells – parental CHO cells, counter-screen for KCNQ1 potentiator project (AID 493006;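 active = duplicate-averaged activation above buffer control mean plus 5 SD of those controls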;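 for activation: fluorescence ratio of max minus min over baseline after K+ and Tl+ depolarization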); details: parental CHO-K1 cells, FluxOR thallium flux, at 10 µM; hits give high values
Method in brief: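 Assay system: parental CHO-K1 cells lacking KCNQ1, loaded with FluxOR thallium dye; timing: dye 90 min RT, compound 20 min RT; signal: kinetic thallium-flux fluorescence; repeats: duplicate wells per compound, percent values averaged; benchmarks: buffer and R-L3 controls; reagent: Potassium/thallium depolarization pulse; read-out: fluorescence change ratio scaled 0% buffer, 100% R-L3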

[2] = target: Potassium voltage-gated channel subfamily KQT member 1 (Homo sapiens) (UniProt P51787); test: enhancement of KCNQ1 channel thallium flux – FluxOR thallium flux, CHO cells, duplicates, confirmation (AID 493007;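 active = potentiation averaged over duplicate wells exceeding buffer-only control mean by more than 3 SD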;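 for outcome: cells depolarized by a potassium plus thallium sulfate stimulus after compound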); details: KCNQ1 cell line, FluxOR thallium flux fluorescence, at 10 µM; hits give high values, % of reference activator effect, buffer zero
Potassium voltage-gated channel subfamily KQT member 1 (Homo sapiens), sequence (P51787 whole entry, looked up): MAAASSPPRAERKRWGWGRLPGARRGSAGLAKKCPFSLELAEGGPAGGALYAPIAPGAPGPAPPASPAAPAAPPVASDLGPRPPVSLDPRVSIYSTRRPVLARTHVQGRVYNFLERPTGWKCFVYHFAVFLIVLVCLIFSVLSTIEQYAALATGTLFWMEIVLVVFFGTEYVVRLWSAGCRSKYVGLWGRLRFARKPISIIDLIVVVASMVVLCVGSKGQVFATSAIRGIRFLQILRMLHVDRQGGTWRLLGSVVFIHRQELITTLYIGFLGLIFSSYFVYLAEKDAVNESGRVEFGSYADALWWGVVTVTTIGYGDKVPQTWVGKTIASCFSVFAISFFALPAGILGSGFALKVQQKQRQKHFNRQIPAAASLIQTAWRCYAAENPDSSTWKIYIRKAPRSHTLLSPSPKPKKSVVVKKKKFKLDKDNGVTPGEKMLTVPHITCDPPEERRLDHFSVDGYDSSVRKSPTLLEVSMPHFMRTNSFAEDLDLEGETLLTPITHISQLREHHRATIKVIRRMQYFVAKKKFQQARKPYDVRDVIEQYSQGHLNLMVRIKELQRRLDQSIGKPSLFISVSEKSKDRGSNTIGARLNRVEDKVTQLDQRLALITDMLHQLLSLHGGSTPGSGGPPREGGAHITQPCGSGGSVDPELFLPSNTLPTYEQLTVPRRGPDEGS
Method in brief: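 material = CHO cells stably expressing the KCNQ1 potassium channel | repeats = duplicate wells per compound | measure = percent activation between buffer and R-L3 responses | signal = FluxOR thallium-flux fluorescence, kinetic read | schedule = FluxOR dye loading 90 min, compound exposure 20 min, room temperature | control set = buffer and R-L3 controls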

[3] = target: Potassium voltage-gated channel subfamily KQT member 2 (Rattus norvegicus) (UniProt O88943); test: KCNQ2 thallium flux enhancement – KCNQ2-CHO-K1 cells, selectivity assay for KCNQ1 potentiator project (AID 493009;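 active = mean duplicate potentiation above the buffer control mean plus 5 SD of buffer wells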;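 note: assay conditions were tuned for KCNQ1 rather than KCNQ2 modulators; signal is max minus min fluorescence divided by baseline after thallium stimulus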); details: FluxOR thallium flux fluorescence, at 10 µM; hits give high values, scaled: buffer 0, activator control 100
Potassium voltage-gated channel subfamily KQT member 2 (Rattus norvegicus), sequence (O88943 whole entry, looked up): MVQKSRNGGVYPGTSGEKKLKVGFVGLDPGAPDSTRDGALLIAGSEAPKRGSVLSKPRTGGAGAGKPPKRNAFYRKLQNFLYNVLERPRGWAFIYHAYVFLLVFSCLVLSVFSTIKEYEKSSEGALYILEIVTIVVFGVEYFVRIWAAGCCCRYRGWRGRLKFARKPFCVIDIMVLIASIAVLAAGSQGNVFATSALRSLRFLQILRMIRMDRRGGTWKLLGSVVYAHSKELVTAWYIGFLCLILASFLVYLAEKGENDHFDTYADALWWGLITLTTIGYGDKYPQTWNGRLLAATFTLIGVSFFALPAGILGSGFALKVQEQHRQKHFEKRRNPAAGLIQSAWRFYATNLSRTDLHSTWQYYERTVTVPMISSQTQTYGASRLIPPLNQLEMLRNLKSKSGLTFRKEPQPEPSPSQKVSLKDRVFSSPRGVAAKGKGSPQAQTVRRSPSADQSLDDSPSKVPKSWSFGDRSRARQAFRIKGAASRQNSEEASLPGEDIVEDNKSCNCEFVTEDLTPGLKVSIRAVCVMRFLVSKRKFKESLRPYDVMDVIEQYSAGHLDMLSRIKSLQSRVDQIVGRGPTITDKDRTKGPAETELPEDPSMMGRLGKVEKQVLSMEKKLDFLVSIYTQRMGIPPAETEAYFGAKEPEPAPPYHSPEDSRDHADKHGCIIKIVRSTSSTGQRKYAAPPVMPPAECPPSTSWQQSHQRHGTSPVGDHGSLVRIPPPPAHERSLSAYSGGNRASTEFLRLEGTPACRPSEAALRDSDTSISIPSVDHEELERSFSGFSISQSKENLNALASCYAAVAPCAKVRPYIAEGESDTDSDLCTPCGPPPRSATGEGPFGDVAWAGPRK

[4] = target: Potassium voltage-gated channel subfamily KQT member 1 (Homo sapiens) (UniProt P51787); test: KCNQ1 activators by electrophysiology – IonWorks patch clamp, KCNQ1-CHO cells, orthogonal assay for KCNQ1 potentiator project, confirmation (AID 493184); details: automated patch clamp current, at 10 µM; hits give high values
Method in brief: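 Assay system – CHO cells carrying KCNQ1 · Medium – pH 7.4 external bath · Probe or stimulus – depolarizing pulse to +40 mV from -90 mV · Compound dosing – one dose, 10 µM final · Measured by – automated perforated-patch electrophysiology · Measure – % potentiation of steady-state current relative to pre-compound · Repeats – two replicates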

SMILES	outcome [1]	potentiation [2]	outcome [3]	outcome [4]	outcome [2]	activation [1]	potentiation [3]
CCOC(=O)NC(=S)Nc1ccc(C(C)(C)C)cc1	inactive	20% (active)	inactive	inactive			
COc1ccc(CCN=C(N)NS(=O)(=O)c2ccc(F)cc2)cc1OC	inactive		inactive	inactive	inactive		
Cc1cc(C(=O)OCC(=O)NCc2ccco2)c(C)n1-c1ccc(F)cc1		116% (active)		inactive		283% (active)	323% (active)
CCn1c(SCC(N)=O)nc2sc3c(c2c1=O)CCCC3		34% (active)		inactive		153% (active)	147% (active)
COc1cc(OC)cc(C(=O)NNC(=O)C(=O)Nc2cc(OC)c(Cl)cc2OC)c1		64% (active)		inactive		202% (active)	213% (active)
COc1ccccc1C(=O)NNC(=O)C(=O)NC1CCCCC1		67.5% (active)		inactive		262% (active)	262% (active)
Cn1c(=NC(=O)c2ccco2)sc2cccc(F)c21	inactive		inactive	inactive	inactive		
S=c1nc(-c2ccc(Br)cc2)oc2c1CCCC2	inactive	37% (active)	inactive	inactive			
CCOC(=O)C1=C(O)c2ccccc2C(=O)/C1=C\c1ccc(CC)cc1		114% (active)		inactive		177% (active)	156% (active)
C/C(=N\NC(=O)C(=O)Nc1cccc(C(F)(F)F)c1)c1ccc(Cl)s1	inactive		inactive	inactive	inactive		
COC(=O)[C@@H]1CCCN1C(=O)CCc1nnc(CCC2CCCCC2)o1	inactive		inactive	inactive	inactive		
O=C1NC(=S)S/C1=C\c1ccc2ccccc2c1		82% (active)		inactive		234% (active)	218% (active)
CC(C)CSC1=NSC2=NC(=O)/C(=C\c3cccs3)C(=N)N12	inactive		inactive	inactive	inactive		
CN(C)c1ccc(-c2nn3c(-c4ccccc4Cl)nnc3s2)cc1	inactive		inactive	inactive	inactive		
Nc1c(-c2ccccc2)cnc2c(-c3ccccc3)cnn12	inactive		inactive	inactive	inactive		
O=C(NC(=S)Nc1nc(-c2ccccc2)cs1)c1ccco1	inactive	48.5% (active)	inactive	inactive			
O=C(ONC1=NCCCCC1)c1ccc(Cl)cc1	inactive		inactive	inactive	inactive		
O=C(CSc1nnnn1-c1ccc(F)cc1)Nc1ccc(N2CCOCC2)c(Cl)c1	inactive		inactive	inactive	inactive		
CCCC(=O)N1CCN(Cc2nc3cc([N+](=O)[O-])ccc3n2C)CC1	inactive		inactive	inactive	inactive		
Cc1ccc(-n2c(=S)[nH]c3c(oc4ccccc43)c2=O)cc1C		23.5% (active)		inactive		160% (active)	150% (active)

SMILES	outcome [1]	potentiation [2]	outcome [3]	outcome [4]	outcome [2]	activation [1]	potentiation [3]
CCOc1ccc(NC(=O)Cn2nnc(-c3ccccc3NC(=O)c3cccs3)n2)cc1	inactive		inactive	inactive	inactive		
CCC1(C)Cc2c(sc3nc(SC)[nH]c(=S)c23)CO1 (stereo not given)		194% (active)		inactive		550% (active)	534% (active)
Fc1ccc(-c2csc(=S)[nH]2)cc1		120% (active)		inactive		416% (active)	398% (active)
COc1ccccc1C(=O)NC(=S)NNC(=O)c1sc2ccccc2c1Cl		187% (active)		inactive		358% (active)	361% (active)
COc1ccccc1NC(=O)C(=O)NNC(=O)c1ccco1		62.5% (active)		inactive		240% (active)	210% (active)
Cc1cccc(CS(=O)(=O)c2ncc(CO)n2C)c1	inactive		inactive	inactive	inactive		
CC(C)(C)c1ccc(OCC(=O)NNC(=S)NC(=O)c2ccco2)c(Br)c1		89.5% (active)		inactive		150% (active)	254% (active)
c1ccc(-n2cnc3cc(NCc4cccs4)ccc32)cc1	inactive		inactive	inactive	inactive		
O=C(NC(=S)Nc1ccccc1N1CCCC1)c1cccc(F)c1	inactive	37% (active)		inactive			144% (active)
COc1ccc(C(=O)c2ccc(OC)c(N)c2)cc1N		38.5% (active)		inactive		162% (active)	178% (active)
CCOC(=O)c1cc(CC)sc1NC(=O)CC1Sc2ccc(C(F)(F)F)cc2NC1=O (stereo not given)	inactive		inactive	inactive	inactive		
O=C(NC(=S)Nc1ccccc1F)c1ccc(Br)o1		55.5% (active)		inactive		230% (active)	261% (active)
Cc1ccc(-c2c(C)n([O-])c3c([n+]2=O)CCCC3)o1	inactive		inactive	inactive	inactive		
CCOC(=O)C(C)Oc1cccc2c(=O)n(CC(=O)NCc3ccc4c(c3)OCO4)ccc12 (stereo not given)	inactive		inactive	inactive	inactive		
Cc1ccc(C(C#N)c2ccc3c(C(F)(F)F)cc(C(F)(F)F)nc3n2)cc1 (stereo not given)		114% (active)		inactive		150% (active)	222% (active)
CCNC(=S)Nc1scc(-c2ccccc2)c1C(=O)OCC		44% (active)		inactive		254% (active)	214% (active)
CNC(=S)N/N=C/c1cc(Br)cc(Br)c1O			inactive	inactive	inactive	168% (active)	
CCc1ccc(-c2c(C)sc(NC(C)=O)c2C(N)=O)cc1	inactive		inactive	inactive	inactive		
Cc1ccc2nsnc2c1S(=O)(=O)Nc1cccc2nsnc12		26% (active)		inactive		143% (active)	174% (active)
CCOC(=O)c1sc2nc(C)[nH]c(=S)c2c1C		52% (active)		inactive		198% (active)	214% (active)

SMILES	outcome [1]	potentiation [2]	outcome [3]	outcome [4]	outcome [2]	activation [1]	potentiation [3]
CCCCCn1c(=O)c(F)cn(Cc2ccc(OC)c([N+](=O)[O-])c2)c1=O	inactive		inactive	inactive	inactive		
CCCOc1ccc(CN(CCC#N)C(=S)NC(=O)c2ccccc2)cc1		134% (active)		inactive		288% (active)	303% (active)
CCOc1cc(CNc2ncnc3nc[nH]c23)ccc1OC	inactive		inactive	inactive	inactive		
Cc1cccc(-n2c(=S)[nH]c3sc4c(c3c2=O)CCc2ccccc2-4)c1		149% (active)		inactive		240% (active)	330% (active)
CC1(C)CC(N2CCOCC2)=CC(=[N+]2CCOCC2)C1	inactive		inactive	inactive	inactive		
CCC1Oc2ccc(C)cc2N(CC(=O)N(Cc2ccc(C)o2)C2CC(C)(C)NC(C)(C)C2)C1=O (stereo not given)		63.5% (active)		inactive		152% (active)	166% (active)
O=C(Cn1c(=O)c2c(ncn2Cc2ccccc2)n(Cc2ccccc2)c1=O)N1CCc2ccccc21	inactive		inactive	inactive	inactive		
O=C(Nc1cccc(S(=O)(=O)NC2=NCCC2)c1)c1c(F)cccc1Cl	inactive		inactive	inactive	inactive		
CSc1ccc(/C=N/n2c(Cc3ccc(Br)cc3)n[nH]c2=S)cc1	inactive	174% (active)		inactive			168% (active)
O=C(NC(=S)NC1CCCc2ccccc21)c1ccco1 (stereo not given)		122% (active)		inactive		188% (active)	272% (active)
c1ccc2c(c1)CSc1sccc1C2=C1CCNCC1	inactive		inactive	inactive	inactive		
CCOC(=O)c1[nH]c(C=O)c(C(=O)OCC)c1C	inactive		inactive	inactive	inactive		
COC(=O)c1ccsc1NC(=O)CN1CCN(Cc2ccc3c(c2)OCO3)CC1	inactive		inactive	inactive	inactive		
COc1ccccc1NS(=O)(=O)c1cc(NC(=O)c2cnccn2)ccc1N1CCOCC1		54% (active)		inactive		222% (active)	248% (active)
CC(=O)OC1OCCOC1NC(=S)Nc1ccc(C)cc1 (stereo not given)	inactive		inactive	inactive	inactive		
COc1ccc(CCN2CC(C(=O)Nc3ccc4c(c3)OCO4)CC2=O)cc1OC (stereo not given)		21% (active)		inactive		156% (active)	158% (active)
CS(=O)(=O)N1CCN(c2ccccc2NC(=O)CSc2nnc(-c3ccco3)o2)CC1	inactive		inactive	inactive	inactive		
S=c1nc(COc2ccccc2)[nH]c2ccccc12		212% (active)		inactive		698% (active)	552% (active)
CC(C)CC(=O)NC(=S)Nc1nc(-c2cccc3ccccc23)cs1	inactive	60% (active)		inactive			156% (active)
C=CCn1c(O)c(N=NC(=S)Nc2ccccc2C)c2cc(S(=O)(=O)N3CCOCC3)ccc21		45% (active)		inactive		218% (active)	226% (active)
